Source: ChEMBL document CHEMBL2417469, “Synthesis of novel analogs of 2-pyrazoline obtained from [(7-chloroquinolin-4-yl)amino]chalcones and hydrazine as potential antitumor and antimalarial agents” (Eur J Med Chem, 2013)

Key:
Type in all cases: functional
SNB-75 = assay: Cytotoxicity against human SNB75 cells after 48 hrs by SRB assay; settings: SNB-75, 48 h
Summary of the method: (§1)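 NCI 60-cell screen. Cells grew 24 h (37 °C, 5% CO2) before compound was added. Compounds were in DMSO and diluted in medium with gentamicin, then tested at five levels (100, 10, 1.0, 0.1, 0.01 µM) with 48 h continuous exposure. Adherent cells were fixed with TCA (10% final) and stained with 0.4% SRB, absorbance read at 515 nm. A time-zero plate was included. LC50 is the concentration giving 50% loss of protein relative to time zero.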

SK-MEL-28 = assay: Cytotoxicity against human SK-MEL-28 cells after 48 hrs by SRB assay; settings: SK-MEL-28, 48 h; for CC50: read-out: LC50 (the source's name)
Summary of the method: (§2)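 NCI 60-cell-line screen. Cells preincubated 24 h at 37 °C, 5% CO2; time-zero plates TCA-fixed. Compounds dissolved in DMSO and tested at five concentrations (100, 10, 1.0, 0.1, 0.01 µM) for 48 h continuous exposure. Adherent cells fixed with cold TCA (10% final), then SRB stained; absorbance at 515 nm. GI50, TGI and LC50 calculated from growth relative to time-zero and untreated controls.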

HL-60(TB) = assay: Cytotoxicity against human HL-60(TB) cells after 48 hrs by SRB assay; settings: HL-60, 48 h; for CC50: read-out: LC50 (the source's name); summary of the method: as §2
SNB-19 = assay: Cytotoxicity against human SNB19 cells after 48 hrs by SRB assay; settings: SNB-19, 48 h; summary of the method: as §1
HOP-92 = assay: Cytotoxicity against human HOP92 cells after 48 hrs by SRB assay; settings: HOP-92, 48 h; summary of the method: as §2
Hs-578T = assay: Cytotoxicity against human Hs578T cells after 48 hrs by SRB assay; summary of the method: as §2
786-0 = assay: Cytotoxicity against human 786-0 cells after 48 hrs by SRB assay; settings: 786-0, 48 h; summary of the method: as §2
OVCAR-5 = assay: Cytotoxicity against human OVCAR5 cells after 48 hrs by SRB assay; settings: OVCAR-5, 48 h; summary of the method: as §2
MDA-MB-231 = assay: Cytotoxicity against human MDA-MB-231 cells after 48 hrs by SRB assay; settings: MDA-MB-231, 48 h; summary of the method: as §2
UACC-257 = assay: Cytotoxicity against human UACC257 cells after 48 hrs by SRB assay; settings: UACC-257, 48 h; summary of the method: as §1
MCF7 = assay: Cytotoxicity against human MCF7 cells after 48 hrs by SRB assay; settings: MCF7, 48 h; for CC50: read-out: LC50 (the source's name); summary of the method: as §2
ACHN = assay: Cytotoxicity against human ACHN cells after 48 hrs by SRB assay; settings: for CC50: read-out: LC50 (the source's name); summary of the method: as §2
OVCAR-4 = assay: Cytotoxicity against human OVCAR4 cells after 48 hrs by SRB assay; settings: OVCAR-4, 48 h; summary of the method: as §2
HOP-62 = assay: Cytotoxicity against human HOP62 cells after 48 hrs by SRB assay; settings: HOP-62, 48 h; summary of the method: as §2
OVCAR-3 = assay: Cytotoxicity against human OVCAR3 cells after 48 hrs by SRB assay; settings: OVCAR-3, 48 h; summary of the method: as §2
SW-620 = assay: Cytotoxicity against human SW620 cells after 48 hrs by SRB assay; settings: SW-620, 48 h; summary of the method: as §1
NCI-H23 = assay: Cytotoxicity against human NCI-H23 cells after 48 hrs by SRB assay; settings: NCI-H23, 48 h; for CC50: read-out: LC50 (the source's name); summary of the method: as §2
DU-145 = assay: Cytotoxicity against human DU145 cells after 48 hrs by SRB assay; settings: DU-145, 48 h; summary of the method: as §2
PC-3 = assay: Cytotoxicity against human PC3 cells after 48 hrs by SRB assay; settings: PC-3, 48 h; summary of the method: as §2
A498 = assay: Cytotoxicity against human A498 cells after 48 hrs by SRB assay; settings: A498, 48 h; for CC50: read-out: LC50 (the source's name); summary of the method: as §2
[1] = Cytotoxicity against human EKVX cells after 48 hrs by SRB assay; summary of the method: as §2
UO-31 = assay: Cytotoxicity against human UO31 cells after 48 hrs by SRB assay; settings: UO-31, 48 h; summary of the method: as §1
MOLT-4 = assay: Cytotoxicity against human MOLT4 cells after 48 hrs by SRB assay; settings: MOLT-4, 48 h; summary of the method: as §2
CCRF-CEM = assay: Cytotoxicity against human CCRF-CEM cells after 48 hrs by SRB assay; summary of the method: as §2
TK-10 = assay: Cytotoxicity against human TK10 cells after 48 hrs by SRB assay; settings: TK-10, 48 h; summary of the method: as §1

## Cc1ccc(C2CC(c3ccc(Nc4ccnc5cc(Cl)ccc45)cc3)=NN2C=O)cc1 (configuration not stated)
SNB-75
  GI50: > 100 µM
  LC50 (50% net cell kill): > 100 µM
SK-MEL-28
  GI50: > 100 µM
  CC50: > 100 µM
HL-60(TB)
  GI50: 2.27 µM
  CC50: > 100 µM
SNB-19
  GI50: > 100 µM
  LC50: > 100 µM
HOP-92
  GI50: 2.14 µM
  LC50 (concentration killing 50% of cells): > 100 µM
Hs-578T
  GI50: 5.64 µM
  LC50 (50% net cell kill): > 100 µM
786-0
  GI50: 50.9 µM
  LC50: > 100 µM
OVCAR-5
  GI50: > 100 µM
  LC50: > 100 µM
MDA-MB-231
  GI50: 6.09 µM
  LC50 (concentration killing 50% of cells present at time zero): > 100 µM
UACC-257
  GI50: > 100 µM
  LC50: > 100 µM
MCF7
  GI50: 8.39 µM
  CC50: > 100 µM
ACHN
  GI50: 3.27 µM
  CC50: > 100 µM
OVCAR-4
  GI50: 5.15 µM
  LC50: > 100 µM
HOP-62
  GI50: > 100 µM
  LC50 (50% lethal concentration): > 100 µM
OVCAR-3
  GI50: 6.82 µM
  LC50: > 100 µM
SW-620
  GI50: > 100 µM
  LC50: > 100 µM
NCI-H23
  GI50: 6.93 µM
  CC50: > 100 µM
DU-145
  GI50: > 100 µM
  LC50 (concentration killing 50% of cells): > 100 µM
PC-3
  GI50: 4.61 µM
  LC50: > 100 µM
A498
  CC50: > 100 µM
[1]
  LC50: > 100 µM
UO-31
  GI50: 5.49 µM
  LC50: > 100 µM
MOLT-4
  GI50: 5.13 µM
  LC50: > 100 µM
CCRF-CEM
  GI50: 2.25 µM
  LC50 (concentration killing 50% of cells relative to time zero): > 100 µM
TK-10
  GI50: > 100 µM
  LC50 (concentration giving 50% cell loss vs time zero): > 100 µM

## COc1ccc(C2CC(c3ccc(Nc4ccnc5cc(Cl)ccc45)cc3)=NN2C=O)cc1 (configuration not stated)
SNB-75
  GI50: > 100 µM
  LC50 (50% net cell kill): > 100 µM
SK-MEL-28
  GI50: 20.9 µM
  CC50: > 100 µM
HL-60(TB)
  GI50: 2.23 µM
  CC50: > 100 µM
SNB-19
  GI50: 5.65 µM
  LC50: > 100 µM
HOP-92
  LC50 (concentration killing 50% of cells): > 100 µM
Hs-578T
  GI50: > 100 µM
  LC50 (50% net cell kill): > 100 µM
786-0
  GI50: 32 µM
  LC50: > 100 µM
OVCAR-5
  GI50: > 100 µM
  LC50: > 100 µM
MDA-MB-231
  GI50: 20.1 µM
  LC50 (concentration killing 50% of cells present at time zero): > 100 µM
UACC-257
  GI50: 4.39 µM
  LC50: > 100 µM
MCF7
  GI50: 8.78 µM
  CC50: > 100 µM
ACHN
  GI50: 7.02 µM
  CC50: > 100 µM
OVCAR-4
  GI50: 13.4 µM
  LC50: > 100 µM
HOP-62
  GI50: 43.7 µM
  LC50 (50% lethal concentration): > 100 µM
OVCAR-3
  GI50: 14.5 µM
  LC50: > 100 µM
SW-620
  GI50: 35.8 µM
  LC50: > 100 µM
NCI-H23
  GI50: 5.06 µM
  CC50: > 100 µM
DU-145
  GI50: 38 µM
  LC50 (concentration killing 50% of cells): > 100 µM
PC-3
  GI50: 9.43 µM
  LC50: > 100 µM
A498
  GI50: > 100 µM
  CC50: > 100 µM
[1]
  GI50: > 100 µM
  LC50: > 100 µM
UO-31
  GI50: 19.7 µM
  LC50: > 100 µM
MOLT-4
  GI50: 2.54 µM
  LC50: > 100 µM
CCRF-CEM
  GI50: 2.71 µM
  LC50 (concentration killing 50% of cells relative to time zero): > 100 µM
TK-10
  GI50: 20.9 µM
  LC50 (concentration giving 50% cell loss vs time zero): > 100 µM
